Assay outcomes deposited in PubChem by several laboratories.
The list is not random: actives were taken first. Their share in the collection is about 2.6%.
FGF22 binding – shifts melting point of recombinant human FGF22; Q9HCT0; recombinant FGF22 thermal shift, SYPRO orange fluorescence; percent of sucrose octasulfate shift, DMSO zero; activity (Tm shift, normalised), % at 9.99 µM; 340,000 compounds, 1.5% hits;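 active means mean Tm shift, scaled 0 neutral to 100 positive control, at about 1.3% or above, every replicate too, limit read from the data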
Casp6 inh – blocks human caspase-6 cleavage activity; inhibition, % at 12.5 µM; 350,000 compounds, 0.53% hits; purified caspase-6, Z-VEID-R110 cleavage fluorescence; P55212;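 active means mean inhibition across replicates at least about 35%, with every replicate also reaching that limit, limit read from the data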;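 further: 0% = median of neutral control wells and 100% = no fluorescence left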
NSD2 HMT inh – inhibitors of human histone methyltransferase NSD2; 310,000 compounds, 0.54% hits; NSD2 peptide methylation, AlphaScreen, 120 min; inhibition, % at 12.5 µM; AID 743445; O96028; in the data active means inhibition above about 50%
Target sequence (O96028 whole entry, looked up): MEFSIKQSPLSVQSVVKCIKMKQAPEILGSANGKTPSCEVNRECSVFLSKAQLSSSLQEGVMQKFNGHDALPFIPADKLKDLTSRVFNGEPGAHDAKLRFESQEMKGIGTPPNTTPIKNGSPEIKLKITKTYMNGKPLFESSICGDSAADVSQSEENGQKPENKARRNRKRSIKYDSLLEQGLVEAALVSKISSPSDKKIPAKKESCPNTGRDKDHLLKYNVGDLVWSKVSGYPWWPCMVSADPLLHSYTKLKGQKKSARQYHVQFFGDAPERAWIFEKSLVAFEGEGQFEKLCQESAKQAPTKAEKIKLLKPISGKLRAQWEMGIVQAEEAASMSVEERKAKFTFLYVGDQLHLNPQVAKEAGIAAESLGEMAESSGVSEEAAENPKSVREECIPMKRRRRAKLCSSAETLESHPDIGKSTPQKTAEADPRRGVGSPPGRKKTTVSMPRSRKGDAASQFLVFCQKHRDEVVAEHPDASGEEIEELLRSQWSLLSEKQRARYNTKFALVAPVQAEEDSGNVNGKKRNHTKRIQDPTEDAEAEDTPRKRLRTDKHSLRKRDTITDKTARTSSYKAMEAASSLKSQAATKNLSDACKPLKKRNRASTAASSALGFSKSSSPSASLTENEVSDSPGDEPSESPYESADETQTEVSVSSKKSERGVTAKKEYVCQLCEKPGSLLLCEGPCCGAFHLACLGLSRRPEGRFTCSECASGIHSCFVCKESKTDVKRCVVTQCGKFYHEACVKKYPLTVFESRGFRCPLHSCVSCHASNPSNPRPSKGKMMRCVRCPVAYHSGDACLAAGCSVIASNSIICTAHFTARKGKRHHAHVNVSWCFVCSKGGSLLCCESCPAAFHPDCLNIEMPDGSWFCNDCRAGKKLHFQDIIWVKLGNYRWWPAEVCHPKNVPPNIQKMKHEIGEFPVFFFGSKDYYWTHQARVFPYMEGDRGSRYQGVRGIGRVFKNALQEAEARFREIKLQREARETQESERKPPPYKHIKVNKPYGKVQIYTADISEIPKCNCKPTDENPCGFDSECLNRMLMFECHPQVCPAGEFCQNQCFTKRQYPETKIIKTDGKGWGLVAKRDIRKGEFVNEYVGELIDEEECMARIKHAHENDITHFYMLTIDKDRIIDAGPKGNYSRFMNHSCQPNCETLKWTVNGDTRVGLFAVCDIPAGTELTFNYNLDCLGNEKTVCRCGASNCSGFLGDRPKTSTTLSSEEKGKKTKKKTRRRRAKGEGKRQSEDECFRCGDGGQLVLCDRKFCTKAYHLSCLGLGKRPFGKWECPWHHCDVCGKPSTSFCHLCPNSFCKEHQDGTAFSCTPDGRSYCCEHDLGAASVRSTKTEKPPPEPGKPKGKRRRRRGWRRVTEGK
UCH37 inh – inhibitors of human deubiquitinating enzyme UCH37; purified proteasome/UCH37, Ub-AMC cleavage fluorescence; inhibition, % (concentration not given with the values); 330,000 compounds, 0.33% hits; Q9Y5K5;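 active means mean inhibition over replicate wells above about 20%, limit read from the data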;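 further: 0% = compound-free wells with enzyme and 100% = wells lacking proteasome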
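Signal – fluorescence, ex 355 nm, em 460 nm · System – Proteasome-bound UCH37 · Input – 0.15 nM proteasome as dispensed · Timing – 30 min preincubation with enzyme, 25 min cleavage at room temperature · Read-out basis – percent inhibition of cleavage signal versus uninhibited and no-proteasome wells · Medium – Tris-HCl pH 7.4 with ATP-MgCl2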
SIRT5 inh – blocks human SIRT5 desuccinylation of peptide; Q9NXA8; Purified SirT5, succinyl-peptide AMC, trypsin-coupled fluorescence; inhibition, % at 15 µM; 330,000 compounds, 1.1% hits; AID 652115; in the data active means inhibition above about 15%
AlphaScreen art – AlphaScreen assay artifact in NSD2 counter-screen | AC35, µM (top dose mostly 10 µM), for the others: at the highest dose activity change, negative = signal loss | shares compounds with NSD2 HMT inh | AlphaScreen artifact counterscreen, preloaded methylated H4 peptide | 1,500 compounds, 9.4% hits | AID 1053174; call rule not given here
* marks the source's active call; other numbers are inactive results; . = no result given.

SMILES	FGF22 binding	Casp6 inh	NSD2 HMT inh	UCH37 inh	SIRT5 inh	AlphaScreen art
O=C(O)C1CC(c2ccccc2F)=NO1 (stereo not given)	.	.	108*	0	.	-7%
O=C(O)c1ccc2c(c1)C(=O)N(c1cccc(C(=O)/C=C/c3ccccc3)c1)C2=O	.	12	89*	6	-1	-2%
CC(C)(C)[S@@](=O)N1Cc2cc(C(=O)NCc3ccccn3)nc(-c3cccc(-c4ccccc4F)c3)c2[C@H]1CCO	0	-2	.	.	1	.
Nc1ncc(-c2ccccc2)n1CC1CCCO1 (stereo not given)	.	.	123*	0	.	-6%
Cc1nn(-c2ccccc2)c(N2CCCC2)c1C=NNC(=O)c1cccc(S(=O)(=O)Nc2ccc(Cl)cc2)c1	.	.	.	-48	.	.
CN(C)C(=O)c1cc(C(=O)c2ccc(F)cc2F)c[nH]1	0	-2	-4	1	-3	.
C=CCN1C=C2C(=O)C(C)(OC(=O)c3ccc(OC)cc3)C(=O)C(c3ccco3)=C2C=C1CCCC (stereo not given)	0	.	.	0	.	.
C[C@H]1CN([C@@H](C)CO)C(=O)c2cc(N(C)C)ccc2O[C@H]1CN(C)C(=O)Nc1ccccc1	0	2	.	.	-5	.
CC(=NNC(=O)c1cc2c(s1)CCC(C)C2)c1ccc[nH]1 (stereo not given)	.	.	.	-13	.	.
COc1ccc(NC(=O)Nc2ccc3c(c2)C(=O)N([C@H](C)CO)C[C@@H](C)[C@H](CN(C)S(=O)(=O)c2ccc(Cl)cc2)OCCCC[C@@H](C)O3)cc1	0	-4	.	.	3	.
O=C(CSc1n[nH]c(-c2ccncc2)n1)Nc1ccc(Cl)c(Cl)c1	1	2	63*	4	3	0%
O=C1c2cccnc2-c2ncccc21	.	.	-4	2	.	.
COC1=CC(=O)c2nc(Cl)ccc2C1=O	0	100*	127*	.	3	-2%
CNCc1ccccc1OCc1ccccc1F	0	0	53*	6	-3	0%
O=C(NC1CCCCC1)N[C@@H]1CC[C@H](CCNS(=O)(=O)c2ccccc2)O[C@H]1CO	0	-1	.	.	-3	.
CCOC(=O)C(Oc1ccc2c(-c3ccc(OC)cc3)cc(=O)oc2c1C)c1ccccc1 (stereo not given)	.	.	53*	2	.	-3%
COc1ccc2c(c1)Cc1sc(NC(C)=O)nc1-2	.	.	95*	7	.	-5%
COc1ccc(S(=O)(=O)NCc2ccc3c(c2)OCO3)cc1OC	0	0	55*	-2	2	2%
CC(C)(C)OC(=O)NOCC(=O)N(Cc1ccccc1)CC(O)COc1ccccc1 (stereo not given)	0	3	.	1	2	.
C[C@@H]1CN([C@@H](C)CO)C(=O)c2cccc(NC(=O)Nc3ccc(C(F)(F)F)cc3)c2O[C@H]1CN(C)Cc1ccncc1	0	3	.	.	-2	.
Cn1cc2ccc([N+](=O)[O-])cc2n1	0	0	29	3	1	.
C[C@@H]1CCCCO[C@H](CN(C)S(=O)(=O)c2cn(C)cn2)[C@@H](C)CN([C@H](C)CO)C(=O)c2cc(NC(=O)Nc3ccccc3)ccc2O1	0	4	.	.	0	.
CC1CCCN(S(=O)(=O)c2ccc(NC(=O)CN3CCN(C)CC3)cc2)C1 (stereo not given)	.	.	90*	1	.	0%
Cc1cc(-c2n[nH]c(=S)n2N=Cc2cccc(OCc3ccccc3)c2)n[nH]1	.	.	63*	.	.	-9%
NS(=O)(=O)c1ccc(CNC(=O)CCCSc2ccccc2)cc1	0	0	82*	1	5	-7%
SMILES	FGF22 binding	Casp6 inh	NSD2 HMT inh	UCH37 inh	SIRT5 inh	AlphaScreen art
O=C(CN1CCOCC1)NCCNC(=O)CN1CCOCC1	.	.	60*	3	.	-4%
CCc1ccc(S(=O)(=O)Nc2cc(SCC(=O)O)c(O)c3ccccc23)cc1	0	67*	113*	6	1	-10%
CCc1ccc(-c2cc(C)no2)cc1S(=O)(=O)N1CCN(c2ccc(F)cc2)CC1	0	-1	50*	0	6	-5%
COc1cccc(CN2[C@@H]3CN(C(=O)CC(F)(F)F)c4ccccc4[C@@H]3[C@@H]2CO)c1	0	-2	.	.	1	.
Cc1cc(=O)n2[nH]c(-c3ccco3)nc2n1	.	.	68*	1	.	-6%
COc1cc(C=Nn2cnnc2)ccc1OCCSc1ccc(C)cc1	.	.	.	-3	.	.
O=C(C1CCC1)N1CC2(C1)[C@H](c1ccccc1)[C@H](CO)N2Cc1cncnc1	.	-1	.	.	4	.
O=C(C[C@@H]1CC[C@H]2[C@@H](COC[C@H](O)CN2C(=O)c2ccccc2F)O1)NCc1ccc(-c2ccccc2)cc1	0	2	.	.	6	.
Cc1ccc(NC(=O)CN2C(=O)N/C(=C/c3cc(C)n(-c4cccc(C(=O)O)c4)c3C)C2=O)cc1	44*	72*	77*	3	19*	-15%
Fc1ccc(C2CCNCC2COc2ccc3c(c2)OCO3)cc1 (stereo not given)	0	-2	64*	3	-3	-20%
CC(C)NC(=O)Nc1ccc2c(c1)C(=O)N([C@@H](C)CO)C[C@H](C)[C@@H](CN(C)S(=O)(=O)c1ccccc1)OCCCC[C@@H](C)O2	1	1	.	.	0	.
Cc1ccsc1C=NNC(=S)NCc1ccccc1	.	.	.	-2	.	.
CCN(CC)C(=O)CSc1nc2ccccc2c(=O)n1CCC(=O)NCc1ccc(F)cc1	.	.	121*	1	.	0%
COc1ccc(CCNC(=O)C2CC(=O)N(c3ccc(C)cc3)C2)cc1OC (stereo not given)	41	0	-4	6	-4	.
Cn1c(=O)[nH]c(=O)c2c1nc(N/N=C/c1ccncc1)n2Cc1ccc(F)cc1	0	0	62*	.	-2	-2%
CCC(=O)N1C[C@H](C)[C@H](OC)CN(C)C(=O)c2cc(NS(=O)(=O)CC)ccc2OC[C@@H]1C	0	2	.	.	-2	.
CC(C)(C)c1[nH]nc2c1C(C1C=CCCC1)C(C#N)=C(N)O2 (stereo not given)	.	.	127*	5	.	-6%
COc1ccc(/C=C2\N=C(C(C)(C)C)OC2=O)c(OC)c1	0	-3	91*	-3	-6	-1%
COc1ccc(C(=O)OCC(=O)Nc2c(C)n(C)n(-c3ccccc3)c2=O)cc1	0	-3	51*	4	-2	-2%
CC1=NOC(=O)/C1=C\c1ccc(-c2ccc(Br)cc2)o1	.	1	69*	4	-2	0%
NS(=O)(=O)c1ccc(N/N=C/c2ccc(O)c(O)c2O)c([N+](=O)[O-])c1	0	68*	73*	.	16*	-10%
C[C@@H]1CN([C@H](C)CO)C(=O)CCCn2nncc2CO[C@@H]1CN(C)C(=O)c1ccc(N2CCN(C)CC2)cc1	0	-7	.	.	-5	.
CO[C@@H]1CN(C)C(=O)c2cc(NC(=O)c3nc4ccccc4s3)ccc2OC[C@H](C)N(Cc2cncnc2)C[C@@H]1C	0	.	.	.	5	.
O=C(NCC[C@@H]1CC[C@@H](NC(=O)c2ccncc2)[C@@H](CO)O1)Nc1ccc(Cl)cc1	0	-3	.	.	2	.
Cc1ccc(S(=O)(=O)NCC[C@@H]2CC[C@@H](NC(=O)Nc3ccccc3F)[C@H](CO)O2)cc1	0	1	.	.	1	.
CCOC(=O)C(=NNc1ccc(OC)cc1)Sc1nnc(CCc2ccccc2)n1-c1ccccc1	.	.	.	4	.	.
Nc1ccc2nn(-c3cc([N+](=O)[O-])ccc3O)nc2c1	0	7	79*	10	1	-1%
